Source: PubChem
mIAP act: mouse IAP activation | 330,000 tested, 0.24% active | muIAP, CDP-Star luminescence, 30 min; stronger effect = higher value; 1 = vehicle-only enzyme signal, 0 = enzyme-free wells | activation factor at 10 µM;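 active = activation factor of at least 2 at 20 µM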
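System: mouse IAP enzyme. Reagent: CDP-Star chemiluminescent phosphatase substrate. Benchmarks: DMSO wells, no-enzyme wells. Times: 30 min enzyme-substrate-compound incubation at room temperature. Detection: luminescence from enzymatic CDP-Star hydrolysis. Doses: test compounds delivered from DMSO solution.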
hIAP activ: increases human intestinal alkaline phosphatase activity | activation factor at 10 µM | 330,000 tested, 0.16% active | purified human IAP, CDP-Star luminescence, 30 min; stronger effect = higher value; 1 = vehicle-only enzyme, 0 = enzyme-free background | P09923 | AID 2524;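 active = activation factor of the enzyme at least 2-fold when tested at 20 µM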
Target sequence (P09923 whole entry, looked up): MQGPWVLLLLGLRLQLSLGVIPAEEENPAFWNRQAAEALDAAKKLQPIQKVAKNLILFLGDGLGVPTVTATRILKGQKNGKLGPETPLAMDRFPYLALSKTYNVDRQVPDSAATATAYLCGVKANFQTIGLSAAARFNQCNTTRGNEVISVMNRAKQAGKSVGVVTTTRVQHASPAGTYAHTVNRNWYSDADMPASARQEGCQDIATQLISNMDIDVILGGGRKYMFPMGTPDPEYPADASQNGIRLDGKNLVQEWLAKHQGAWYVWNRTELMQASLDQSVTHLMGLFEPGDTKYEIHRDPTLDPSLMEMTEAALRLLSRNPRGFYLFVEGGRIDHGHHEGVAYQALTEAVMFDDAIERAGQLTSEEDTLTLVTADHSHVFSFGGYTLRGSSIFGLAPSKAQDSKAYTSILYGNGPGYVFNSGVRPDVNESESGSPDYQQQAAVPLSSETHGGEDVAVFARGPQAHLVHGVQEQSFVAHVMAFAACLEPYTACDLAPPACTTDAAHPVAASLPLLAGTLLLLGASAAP
mIAP block: blocks mouse intestinal alkaline phosphatase. purified mouse IAP, CDP-Star luminescence, 30 min. inhibition, % at 10 µM. 330,000 tested, 0.2% active. AID 2806;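 active = inhibition of at least 40% at 10 µM in the primary screen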;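 also: plate controls were DMSO with enzyme for no effect and no enzyme wells for full effect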
bIAP inh: intestinal alkaline phosphatase (bovine) inhibition; purified bovine IAP, CDP-star luminescence, 30 min; inhibition, % at 20 µM; 190,000 tested, under 10 active;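 active = over 50% inhibition of intestinal alkaline phosphatase at 20 µM in the single-dose screen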
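test system = bovine IAP enzyme | medium = DEA buffer 100 mM, pH 9.8, with MgCl2 1.0 mM, ZnCl2 0.02 mM | detection = luminescence | dosing = single compound dose of 20 µM, 2% DMSO final | incubation = 30 min reaction at room temperature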
hIAP block: blocks human intestinal alkaline phosphatase; P09923; 330,000 tested, 0.12% active; inhibition, % at 10 µM; purified IAP, CDP-Star luminescence, 30 min;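 active = inhibition reaching a set limit with compound at 10 µM in the primary screen, cut at about 35% in these data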;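 also: plate controls were DMSO wells with enzyme for no effect and no-enzyme buffer wells for full effect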
bIAP act: increases bovine intestinal alkaline phosphatase activity; purified bovine IAP, CDP-star luminescence, 30 min; stronger effect = higher value; fold of DMSO-control signal, blank-subtracted; activation factor at 20 µM; 200,000 tested, 0.17% active; AID 1016;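 active = activation factor of 2 or more at 20 µM, a signal rise over negative controls twice the positive control's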
hIAP act confirm: human IAP activation confirmation | shares compounds with hIAP activ | purified IAP, CDP-Star luminescence, 30 min; stronger effect = lower value | activation (%Activity, negative = activation), % at 8.3 µM | 880 tested, 10% active | AID 434926;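 active = at least twofold enzyme activation in any of six single-dose repeats, which the averaged readout prints as negative percent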
Numbers without * were called inactive; . = no result given. Sampled rows, rich in hits. Any-hit rate of the full collection: about 0.72%.

SMILES	mIAP act	hIAP activ	mIAP block	bIAP inh	hIAP block	bIAP act	hIAP act confirm
CCOC(=O)c1c(C)[nH]c(C(=O)N/N=C/c2cc([N+](=O)[O-])ccc2O)c1C	0.612	2.08*	38.8	.	-108.4	.	29.6
Cc1cc2nc(C3CCN(Cc4nnnn4Cc4cccs4)CC3)[nH]c2cc1C	1.15	0.634	-14.7	.	36.6*	0.5	79.3
COc1ccc(CCNC(=O)CSc2nc3scc(-c4ccccc4)c3c(=O)[nH]2)cc1	0.938	0.935	6.2	.	6.5	.	.
CCc1cc(=O)[nH]c(-n2[nH]c(-c3ccccc3)cc2=O)n1	0.691	1.94	30.9	-41.8	-94.4	1.4	.
CC(=C\c1ccccc1)/C=C1/SC(=S)N(C(C(=O)O)C(C)C)C1=O (stereo not drawn)	.	.	.	6.7	.	0.9	.
CC(=O)c1ccc(NC(=O)CSc2nnc3ccc(-c4ccccn4)nn23)cc1	0.993	1.05	0.7	.	-5.4	.	.
COc1ccc(C(=O)NCC(=O)NCC(c2ccco2)N(C)C)cc1OC (stereo not drawn)	0.965	0.562	3.5	8.9	43.8*	0.9	5.6
Cn1nnnc1SCC(=O)Nc1ccccc1-c1ccccc1	0.925	0.624	7.5	9.4	37.6*	0.9	-2.2
CCn1nc(NS(=O)(=O)c2ccccc2)c2cc3cc(C)ccc3nc21	0.948	1.09	5.2	.	-8.7	.	.
C#CCOCCOCCOCCNc1nc(N2CCN(C(=O)CCCCCCCCCCNC(=O)Cn3cc(CCCCCN)nn3)CC2)nc(N2CCN(C(=O)CCCCCCCCCCNC(=O)[C@@H](CCC(=O)O)n3cc(CCCCCN)nn3)CC2)n1	1.42	0.967	-42.4	.	3.3	.	.
CCOc1ccccc1CN1CCC(n2nccc2NC(=O)CCCc2ccccc2)CC1	1.44	3.25*	-44.0	.	-225.4	.	-23.6
Cc1ccc(C(=O)NNC(=O)c2n[nH]c(=O)c3ccccc23)cc1C	0.841	2.18*	15.9	.	-117.7	.	-41.3
CCN(CC)S(=O)(=O)c1cccc(C(=O)NC(Cc2c[nH]c3ccccc23)c2nnc3n2CCC3)c1 (stereo not drawn)	0.994	0.985	0.6	9.0	1.5	0.9	.
O=C(NCC1CCN(Cc2ccccc2F)CC1)Nc1ccccc1F	1.3	1.07	-29.8	.	-6.7	.	.
COc1ccc(C2c3ccc(O)cc3Oc3ncn4nc(-c5ccncc5)nc4c32)cc1OC (stereo not drawn)	0.856	0.591	14.4	.	40.9*	.	3.7
N#C/C(=N\Nc1ccc(S(=O)(=O)N2CCCCCC2)cc1)C(N)=S	0.847	0.627	15.3	7.9	37.3*	0.9	8.5
CCOc1ccc(S(=O)(=O)Nc2ncn[nH]2)cc1	0.996	0.887	0.4	.	11.3	.	.
Cn1cc(S(=O)(=O)N2CCCC2)cc1C(=O)O	1.02	1.03	-2.0	.	-2.7	.	.
NS(=O)(=O)c1ccc(CCNS(=O)(=O)c2ccc(Cl)nc2)cc1	0.841	1.19	15.9	.	-19.4	.	.
O=S(=O)(c1ccccc1)N1CCCC1c1cccs1 (stereo not drawn)	0.947	0.47	5.3	.	53.0*	.	-171.6*
COc1cc2c(cc1OC)[C@H](C)N(C(=S)Nc1ccc(F)cc1)CC2	1	2.27*	-0.4	.	-127.0	.	3.0
COc1ccc(CCNC(=O)c2cc(-c3cc(C)ccc3O)n[nH]2)cc1OC	1.68	2.68*	-67.8	-95.9	-167.6	2*	-9.3
CCc1nnc(NC(=O)c2ccc3ccccc3n2)s1	0.749	1.53	25.1	-45.0	-53.4	1.5	.
CCc1ccc(C(=O)Nc2cc(S(=O)(=O)N3CCOCC3)ccc2N2CCOCC2)cc1	0.993	1	0.7	.	0.0	.	.
Cc1cc(C)n(C(=O)C23CC4CC(CC(C4)C2)C3)n1	0.865	2.36*	13.5	1.5	-135.6	1	-125.8*
SMILES	mIAP act	hIAP activ	mIAP block	bIAP inh	hIAP block	bIAP act	hIAP act confirm
CC(=O)NNC(=S)Nc1cc(S(=O)(=O)N(C)C)ccc1C	0.94	1.82	6.0	1.9	-81.9	1	.
COc1cc(/C=C2\SC(=S)N(N3CCOCC3)C2=O)ccc1O	0.655	0.556	34.5	.	44.4*	.	-24.0
CC(/C=N/NC(=O)CCn1nnc2ccccc21)=C\c1ccccc1	0.966	0.647	3.4	-51.8	35.3*	1.5	-88.8*
NC(=S)N/N=C/c1cccc(O)c1O	1.02	2.15*	-2.3	-28.0	-115.2	1.3	5.2
CCCCNC(=O)c1cn(CC)c2ccc(S(=O)(=O)N3CCCC3)cc2c1=O	1.02	0.817	-2.0	.	18.3	.	.
Cc1ccc2oc(C(=O)N3CCCCCC3)c(C)c2c1	1.01	0.544	-1.1	.	45.6*	.	2.3
CC(Oc1ccc2ccc(=O)oc2c1)C(=O)NCCN1CCOCC1 (stereo not drawn)	1.02	0.869	-2.5	.	13.1	.	.
O=C(COC(=O)c1ccccc1Cc1ccccc1)NC1CCS(=O)(=O)C1 (stereo not drawn)	0.999	1.3	0.1	.	-30.2	.	.
Cc1nc2c3cnn(-c4ccccc4)c3ncn2n1	1.01	0.272	-1.4	13.5	72.8*	0.9	4.0
CC(C)c1ccc(N2C(=O)CC(NNC(=O)c3cccnc3)C2=O)cc1 (stereo not drawn)	0.933	1.06	6.7	.	-6.3	.	.
CC(=O)c1n[nH]nc1Nc1nc(C)cc(C)n1	1.08	2.23*	-7.7	34.8	-122.7	0.7	0.1
CCN1/C(=C/c2ccc3cc(C)ccc3[n+]2CC)Sc2ccc3sccc3c21	0.566	0.648	43.4*	.	35.2*	.	0.5
Cn1c(CNC(=O)CCNC(=O)c2cccc(Br)c2)cc(=O)n(C)c1=O	0.949	0.631	5.1	.	36.9*	.	0.9
Cc1cc(C)cc(NC(=S)N2CCCC2)c1	1	0.644	-0.2	.	35.6*	.	-26.7
N#C/C(=C(\O)c1ccco1)c1ccccn1	1.04	2.05*	-3.6	10.6	-105.4	0.9	55.3
O=C(CSc1nc2c(c(=O)n1-c1ccccc1)SCC2)N1CCN(c2ccccc2)CC1	1.01	0.922	-1.5	2.5	7.8	1	.
CC(NS(=O)(=O)c1ccc(F)cc1)C(=O)Nc1ccc2c(c1)OCCO2 (stereo not drawn)	1.08	1.25	-8.4	.	-25.3	.	.
O=C(CCNS(=O)(=O)c1ccc2[nH]c(=O)oc2c1)NCc1ccccc1	0.905	0.893	9.5	.	10.7	.	.
Cc1nc2c3ccccc3nc(NNC(=O)CCC(=O)NCCN3CCN(c4ccccc4)CC3)n2n1	0.899	2.3*	10.1	.	-130.0	.	-97.4*
Nc1ncc2c(n1)-c1ccccc1CC2	1.07	0.982	-7.3	-2.6	1.8	1	.
CCOc1cccc2sc(Nc3nc4ccc(NC(C)=O)cc4s3)nc12	1.39	2.08*	-39.0	-14.1	-107.5	1.1	9.0
CC1CCCCC1NC(=O)COC(=O)c1ccccc1NC(=O)c1ccco1 (stereo not drawn)	1.02	0.185	-1.6	-12.4	81.5*	1.1	2.8
Cc1ccc(NC(=S)NNC(=O)c2ccccc2O)c(C)c1	0.853	2.25*	14.7	-52.5	-125.1	1.5	-35.5
